Compound activity (PubChem)
Hits are enriched below; roughly 1.8% of the tested compounds scored in any of these assays.
HTRA1 inh = blocks human HTRA1 serine peptidase. actives 0.5% (n = 340,000). inhibition, % at 5.96 µM. recombinant HTRA1, FP-rhodamine activity-based probe, fluorescence polarization; in the data active = inhibition above about 36%
Target sequence (Q92743 whole entry, looked up): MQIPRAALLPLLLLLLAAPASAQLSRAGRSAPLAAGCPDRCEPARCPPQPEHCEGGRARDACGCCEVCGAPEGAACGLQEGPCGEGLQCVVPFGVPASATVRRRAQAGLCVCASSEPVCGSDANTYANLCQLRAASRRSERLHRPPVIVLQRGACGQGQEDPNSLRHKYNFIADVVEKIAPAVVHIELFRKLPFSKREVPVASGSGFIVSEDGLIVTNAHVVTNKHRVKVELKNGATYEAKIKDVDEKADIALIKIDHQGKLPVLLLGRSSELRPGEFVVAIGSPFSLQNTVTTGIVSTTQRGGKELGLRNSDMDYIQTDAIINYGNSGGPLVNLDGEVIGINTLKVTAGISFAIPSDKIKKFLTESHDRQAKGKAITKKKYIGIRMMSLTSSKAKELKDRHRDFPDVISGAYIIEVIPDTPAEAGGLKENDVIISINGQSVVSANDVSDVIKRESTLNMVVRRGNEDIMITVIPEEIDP
mABHD4 FP = ABHD4 (mouse) inhibition, primary FP screen; purified mABHD4, FP-Rh probe fluorescence polarization; Q8VD66; actives 0.54% (n = 370,000); inhibition, % at 8.92 µM;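 active = inhibition exceeding the mean over every tested compound plus 3 SD, cut at about 30% in these data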
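Assay system: mouse ABHD4 enzyme, wild type / Also added: fluorescent activity-based probe FP-Rh / Doses: single nominal dose of 8.92 µM, 0.89% DMSO final / Timing: 45 min compound pre-incubation plus 60 min probe step, 25 °C / Signal: FP readout, ex 525 nm / em 598 nm / Control set: S159A mutant/DMSO as 100%, compound-well median as 0%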
ARNT-TACC3 inh = disrupts binding between human ARNT and TACC3 | inhibition, % at 9.99 µM | Q9Y6A5 | AlphaScreen His-ARNT PAS-B/GST-TACC3 binding, luminescence; TACC3 fragment carries E629A point mutation | actives 0.66% (n = 390,000);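 active = mean inhibition of replicates at least 50% and at least half of replicates each reaching 50%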
TCR CD3 inh = human TCR-CD3 binding inhibition; AID 651800; TAMRA-labeled TCR probe fluorescence, biochemical; inhibition, % at 9.4 µM; actives 0.37% (n = 360,000); in the data active = inhibition above about 19%;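 also: recombinant mutant TCR 2C K166C tagged with TAMRA read by polarization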
SIAE inh = inhibitors of human sialic acid acetylesterase SIAE; actives 0.69% (n = 370,000); inhibition, % at 9.66 µM; Q9HAT2; SIAE FP-Rh probe binding, fluorescence polarization;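 active = inhibition above a cutoff: mean of compounds within the control limits plus 3 SD of those, cut at about 17% in these data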
mABHD4 conf = confirmation of mouse ABHD4 inhibitors | purified mABHD4, FP-Rh probe fluorescence polarization | inhibition, % at 8.92 µM | AID 720658 | shares compounds with mABHD4 FP | actives 55% (n = 1,800);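 active = mean inhibition across replicates above the hit cutoff set in the primary screen, cut at about 30% in these data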
Hits are given with their value; n = inactive; x = not tested or not shown; ! = not confirmed by another sample.

SMILES | HTRA1 inh | mABHD4 FP | ARNT-TACC3 inh | TCR CD3 inh | SIAE inh | mABHD4 conf
CC(C)NC(=O)N(C)C[C@@H]1Oc2ccc(NC(=O)Nc3ccccc3)cc2C(=O)N([C@@H](C)CO)C[C@H]1C | x | x | n | x | x | x
COc1cc(/C=C2\SC(=O)N(c3cccc(Cl)c3)C2=O)cc([N+](=O)[O-])c1O | n | 37.3 | n | n | n | 40.9
C=C[C@]1(C)C=C2C(=O)[C@@]3(O)OC(=O)[C@@]4(CCCC(C)(C)[C@H]34)[C@@]2(O)CC1 | x | 51.6 | x | n | n | n
Cc1cccc2cc(/C=N/Nc3ccc(C(=O)O)cc3)c(Cl)nc12 | n | 38.3 | n | n | n | 43.6
CCCNC(=O)Nc1ccc2c(c1)C(=O)N(C)[C@@H]1CC[C@H](CC(=O)NCCCN(C)C)O[C@H]1CO2 | x | x | n | x | x | x
COc1cc2c(cc1OC)CN(C(=O)[C@H]1[C@@H]3C(=O)O[C@@H](c4ccccc4)[C@@H](c4ccccc4)N3[C@@H](c3ccc(O)cc3)[C@]13C(=O)Nc1ccccc13)CC2 | x | x | n | x | x | x
COc1ccc(Br)cc1CSC(=N)N | n | n | n | n | n | x
C[C@@H]1CCCCO[C@H](CN(C)S(=O)(=O)c2cccs2)[C@H](C)CN([C@@H](C)CO)C(=O)c2cc(N(C)C)ccc2O1 | x | x | n | x | x | x
Cc1ccc(C(=O)/C=C/c2ccc(-c3ccccc3[N+](=O)[O-])o2)cc1 | n | 36 | x | n | n | n
COC(=O)C1=C(N)Oc2cc(N(C)C)ccc2C1c1ccccc1OC (configuration not stated) | n | 47.4 | n | n | n | n
O=C(COc1ccccc1)Nc1nc2cc3c(cc2s1)OCO3 | n | 36.3 | n | n | n | 39.6
C[C@H]1CN([C@@H](C)CO)S(=O)(=O)c2ccc(Br)cc2O[C@H]1CN(C)CC1CC1 | x | x | n | x | x | x
COc1ccc(N2CCN(CCNC(=O)c3ccc4nc5ccccc5c(=O)n4c3)CC2)cc1 | n | n | n | n | n | x
OCCCNc1ncnc2c1ncn2[C@H]1CN(Cc2ccc3c(c2)OCO3)C[C@@H](CO)O1 | x | n | x | n | n | x
COc1ccc(C2C3=C(CC(C)(C)CC3=O)Oc3ncn4nc(-c5cccnc5)nc4c32)cc1 (configuration not stated) | n | 29.6 | n | n | n | n
Cc1ccc(S(=O)(=O)N(C)C[C@H]2Oc3ncc(-c4ccncc4)cc3C(=O)N([C@H](C)CO)C[C@@H]2C)cc1 | x | x | n | x | x | x
CCCNC(=O)Nc1ccc2c(c1)OC[C@@H](C)N(C(=O)C1CCCCC1)C[C@@H](C)[C@@H](OC)CN(C)C2=O | x | x | n | x | x | x
COc1ccc(N=C2NC(=O)/C(=C/c3ccco3)S2)cc1 | n | 33.1 | n | n | n | n
CCCNC(=O)[C@H]1N[C@H]2c3ccc(-c4cccc(F)c4)c(=O)n3C[C@H]2[C@@H]1CO | x | x | n | x | x | x
Cc1cc(Cl)c(S(=O)(=O)Nc2ccc3c(c2)OCO3)cc1OCC(=O)NC1CCCCC1 | n | 29.6 | n | n | n | n
CCN(c1ccc(NC(=O)COC(=O)c2ccc(C)s2)cc1)C(C)C | n | n | n | n | n | x
CCN(CC)CCN1C(=O)C(=O)/C(=C(/O)c2c(C)[nH]c(C(=O)OC)c2C)C1c1cccs1 (configuration not stated) | n | 34.5 | n | n | n | n
Cn1cc(CN2CCC(C(O)c3cccs3)CC2)c(-c2ccccc2F)n1 (configuration not stated) | n | 48.2 | n | n | n | n
COc1ccc(S(=O)(=O)N[C@@H]2CC[C@@H](CCn3cc(-c4cccc(F)c4)nn3)O[C@H]2CO)cc1 | x | x | n | x | x | x
CCN(CC)CCCN1C=C2C(=O)C(C)(OC(=O)CCC(=O)OC)C(=O)C(Br)=C2C=C1c1ccc(OC)cc1 (configuration not stated) | n | n | n | n | n | x
SMILES | HTRA1 inh | mABHD4 FP | ARNT-TACC3 inh | TCR CD3 inh | SIAE inh | mABHD4 conf
N#C/C(=C\c1ccc(-c2ccccc2)o1)C(=O)Nn1cnnc1 | n | 47.4 | n | n | n | n
COCC(=O)N/N=C\c1ccc(OC/C=C/c2ccccc2)c(OC)c1 | n | n | n | n | n | x
O=S(=O)(N[C@H]1CC[C@@H](CCn2cc(-c3cccc(F)c3)nn2)O[C@H]1CO)c1ccccc1 | x | x | n | x | x | x
NC(=S)NN=Cc1nccc2c(N)cccc12 | n | 36.4 | x | n | n | 43.8
CC(CSc1nc2ccccc2s1)Cn1c(N2CCCC2)nc2c1c(=O)[nH]c(=O)n2C (configuration not stated) | n | 39.1 | n | n | n | 42.1
CN(C)CCOC(=O)COc1ccc(Cl)cc1 | n | 62 | n | n | n | n
COc1ccc(NC(=O)c2sc(NC(=O)COc3ccccc3)nc2C)cc1 | n | 49.8 | n | n | n | 59.8
Clc1ccc2c(N/N=C/c3ccccc3Br)ccnc2c1 | n | n | n | n | n | x
COc1ccc2nc3cc(Cl)ccc3c(Nc3cc(CN4CCCC4)c(O)c(CN4CCCC4)c3)c2n1 | x | 37.0 | x | n | n | 30.6
O=c1c2cc3c(=O)n(-c4ccccc4O)c(=O)c3cc2c(=O)n1-c1ccccc1O | n | 30 | n | n | n | n
CCC(C)COC(c1ccccc1)(c1ccccc1)C(Oc1nc(C)cc(C)n1)C(=O)O (configuration not stated) | n | 30.7 | n | n | n | 35.4
Cc1cccc(NC(=O)CN2C(=O)S/C(=C\c3ccc(O)c([N+](=O)[O-])c3)C2=O)c1 | n | 33.5 | n | n | n | 60.4
O=C(O)CC(C(=O)O)N1C(=O)/C(=C/C=C/c2ccco2)SC1=S (configuration not stated) | n | 35 | n | n | n | n
CCOC(=O)c1c(C)nc2sc(C(=O)Nc3ccc(OC)cc3)c(N)c2c1-c1ccc(OC)cc1 | n | n | n | n | n | x
O=C(C[C@H]1C[C@H]2c3cc(NC(=O)NC4CCCCC4)ccc3O[C@H]2[C@H](CO)O1)NCC1CC1 | x | x | n | x | x | x
C(=N\Nc1nc2ccccc2s1)/c1ccccn1 | x | 37.3 | x | n | n | 39.8
COc1cc(/C=N/Nc2ccc(Cl)c(C(=O)O)c2)ccc1OC(=O)c1ccco1 | n | n | n | n | n | x
N#C[C@@H]1[C@@H](c2ccc(C#CC3(O)CCCC3)cc2)[C@@H](CO)N1C(=O)C1CCC1 | x | x | n | x | x | x
O=C(C[C@H]1CC[C@H](NC(=O)c2ccccc2)[C@H](CO)O1)Nc1ccc(-c2ccccc2)cc1 | x | x | n | x | x | x
Cc1ccc(S(=O)(=O)Nc2ccc3c(c2)C(=O)N([C@H](C)CO)C[C@@H](C)[C@H](CN(C)Cc2ccc(-c4ccccc4)cc2)O3)cc1 | x | x | n | x | x | x
C[n+]1c2cc(N)ccc2cc2ccc(N)cc21 | n | 30.4! | 27.6! | n | 25.2! | 42.5
COc1cc(/C=C2/C(=O)NN(c3ccc(C)c(Cl)c3)C2=O)cc([N+](=O)[O-])c1O | n | 63 | n | n | n | 56
C1=CC2c3ccccc3NC(c3ccncc3)C2C1 (configuration not stated) | n | 50 | n | n | n | 64
C[C@@H]1CN([C@@H](C)CO)C(=O)Cc2cc(NC(=O)CCC(F)(F)F)ccc2O[C@H]1CN(C)C(=O)Nc1ccccc1 | x | x | n | x | x | x
CN(C)C(=O)C[C@H]1CC[C@H]2[C@H](COc3ccc(NC(=O)Nc4cccc(Cl)c4)cc3C(=O)N2C)O1 | x | x | n | x | x | x
C[C@@H]1CN([C@@H](C)CO)C(=O)c2cccc(NC(=O)C3CCCCC3)c2O[C@H]1CN(C)C(=O)Nc1ccccc1 | x | x | n | x | x | x
C/C=C/c1ccc2c(c1)O[C@H](CN(C)C(=O)c1ccccc1F)[C@H](C)CN([C@H](C)CO)S2(=O)=O | x | x | n | x | x | x
COc1cccc(/C=C2/C(=O)NN(c3ccc(C)c(C)c3)C2=O)c1 | n | 35 | n | n | n | n
